According to ChEMBL document CHEMBL1806394, “Synthesis, in vitro evaluation and molecular docking studies of new triazole derivatives as antifungal agents” (2011):
In brackets after ≈: the same amount, converted by molar mass.

How the values were obtained:
Type in all cases: functional
Candida albicans [1] = assay: Antifungal activity against Candida albicans Y0109 by micro-broth dilution method
How it was run: (§1)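 MIC80 determined by broth microdilution following NCCLS methods. C. albicans SC5314 and Y0109 and C. neoformans BLS108 served as quality-control strains and were included in every assay. Fluconazole, itraconazole, voriconazole and amphotericin B were run as positive controls.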

Candida parapsilosis = assay: Antifungal activity against Candida parapsilosis by micro-broth dilution method; settings: Lodderomyces parapsilosis; how it was run: as §1
Cryptococcus neoformans = assay: Antifungal activity against Cryptococcus neoformans BLS108 by micro-broth dilution method; how it was run: as §1
Aspergillus fumigatus = assay: Antifungal activity against Aspergillus fumigatus by micro-broth dilution method; how it was run: as §1
Kluyveromyces marxianus = assay: Antifungal activity against Candida kefyr by micro-broth dilution method
Candida albicans [2] = assay: Antifungal activity against Candida albicans SC5314 by micro-broth dilution method; how it was run: as §1
Trichophyton rubrum = assay: Antifungal activity against Trichophyton rubrum by micro-broth dilution method; how it was run: as §1
Candida tropicalis = assay: Antifungal activity against Candida tropicalis by micro-broth dilution method; how it was run: as §1

Compound	MIC80 (Candida albicans [1])	MIC80 (Candida parapsilosis)	MIC80 (Cryptococcus neoformans)	MIC80 (Aspergillus fumigatus)	MIC80 (Kluyveromyces marxianus)	MIC80 (Candida albicans [2])	MIC80 (Trichophyton rubrum)	MIC80 (Candida tropicalis)
O=C(Nc1ccc(-n2cnn(CC(O)(Cn3cncn3)c3ccc(F)cc3F)c2=O)cc1)c1ccc(OC(F)(F)F)cc1 (single isomer, unassigned)	1 µg/mL (≈ 1.66 µM)	1 µg/mL (≈ 1.66 µM)	> 64 µg/mL	> 64 µg/mL	> 64 µg/mL	0.25 µg/mL (≈ 0.416 µM)	4 µg/mL (≈ 6.65 µM)	64 µg/mL (≈ 106 µM)
O=C(Nc1ccc(-n2cnn(CC(O)(Cn3cncn3)c3ccc(F)cc3F)c2=O)cc1)c1cccc(Cl)c1 (single isomer, unassigned)	0.00024 µg/mL (≈ 0.000435 µM)	0.00024 µg/mL (≈ 0.000435 µM)	16 µg/mL (≈ 29 µM)	> 64 µg/mL	4 µg/mL (≈ 7.25 µM)	0.00024 µg/mL (≈ 0.000435 µM)	> 64 µg/mL	1 µg/mL (≈ 1.81 µM)
O=C(/C=C/c1ccc(Br)cc1)Nc1ccc(-n2cnn(CC(O)(Cn3cncn3)c3ccc(F)cc3F)c2=O)cc1 (single isomer, unassigned)	4 µg/mL (≈ 6.43 µM)	1 µg/mL (≈ 1.61 µM)	> 64 µg/mL	> 64 µg/mL	> 64 µg/mL	1 µg/mL (≈ 1.61 µM)	> 64 µg/mL	> 64 µg/mL
O=C(Nc1ccc(-n2cnn(CC(O)(Cn3cncn3)c3ccc(F)cc3F)c2=O)cc1)c1ccc(Cl)cc1Cl (single isomer, unassigned)	0.0625 µg/mL (≈ 0.107 µM)	0.0156 µg/mL (≈ 0.0266 µM)	> 64 µg/mL	> 64 µg/mL	4 µg/mL (≈ 6.82 µM)	0.0625 µg/mL (≈ 0.107 µM)	> 64 µg/mL	0.25 µg/mL (≈ 0.426 µM)
O=C(Nc1ccc(-n2cnn(CC(O)(Cn3cncn3)c3ccc(F)cc3F)c2=O)cc1)c1ccccc1F (single isomer, unassigned)	4 µg/mL (≈ 7.47 µM)	0.0156 µg/mL (≈ 0.0291 µM)	64 µg/mL (≈ 120 µM)	> 64 µg/mL	1 µg/mL (≈ 1.87 µM)	0.0625 µg/mL (≈ 0.117 µM)	16 µg/mL (≈ 29.9 µM)	0.0625 µg/mL (≈ 0.117 µM)
CCCc1ccc(C(=O)Nc2ccc(-n3cnn(CC(O)(Cn4cncn4)c4ccc(F)cc4F)c3=O)cc2)cc1 (single isomer, unassigned)	1 µg/mL (≈ 1.79 µM)	4 µg/mL (≈ 7.15 µM)	> 64 µg/mL	> 64 µg/mL	> 64 µg/mL	0.0039 µg/mL (≈ 0.00697 µM)	> 64 µg/mL	1 µg/mL (≈ 1.79 µM)
O=C(Nc1ccc(-n2cnn(CC(O)(Cn3cncn3)c3ccc(F)cc3F)c2=O)cc1)c1ccc(Cl)cc1 (single isomer, unassigned)	1 µg/mL (≈ 1.81 µM)	1 µg/mL (≈ 1.81 µM)	0.0625 µg/mL (≈ 0.113 µM)	> 64 µg/mL	1 µg/mL (≈ 1.81 µM)	1 µg/mL (≈ 1.81 µM)	> 64 µg/mL	1 µg/mL (≈ 1.81 µM)

The remaining lines, values ahead:

MIC80 (Candida albicans [1])	MIC80 (Candida parapsilosis)	MIC80 (Cryptococcus neoformans)	MIC80 (Aspergillus fumigatus)	MIC80 (Kluyveromyces marxianus)	MIC80 (Candida albicans [2])	MIC80 (Trichophyton rubrum)	MIC80 (Candida tropicalis)	Compound
0.0156 µg/mL (≈ 0.0272 µM)	0.0625 µg/mL (≈ 0.109 µM)	> 64 µg/mL	> 64 µg/mL	> 64 µg/mL	0.0156 µg/mL (≈ 0.0272 µM)	> 64 µg/mL	0.25 µg/mL (≈ 0.436 µM)	CCCCc1ccc(C(=O)Nc2ccc(-n3cnn(CC(O)(Cn4cncn4)c4ccc(F)cc4F)c3=O)cc2)cc1 (single isomer, unassigned)
> 64 µg/mL	1 µg/mL (≈ 1.7 µM)	> 64 µg/mL	> 64 µg/mL	> 64 µg/mL	> 64 µg/mL	> 64 µg/mL	> 64 µg/mL	O=C(/C=C/c1ccc([N+](=O)[O-])cc1)Nc1ccc(-n2cnn(CC(O)(Cn3cncn3)c3ccc(F)cc3F)c2=O)cc1 (single isomer, unassigned)
1 µg/mL (≈ 1.66 µM)	4 µg/mL (≈ 6.63 µM)	> 64 µg/mL	> 64 µg/mL	> 64 µg/mL	1 µg/mL (≈ 1.66 µM)	> 64 µg/mL	1 µg/mL (≈ 1.66 µM)	COc1ccc(/C=C/C(=O)Nc2ccc(-n3cnn(CC(O)(Cn4cncn4)c4ccc(F)cc4F)c3=O)cc2)cc1OC (single isomer, unassigned)
4 µg/mL (≈ 6.71 µM)	1 µg/mL (≈ 1.68 µM)	16 µg/mL (≈ 26.8 µM)	> 64 µg/mL	> 64 µg/mL	1 µg/mL (≈ 1.68 µM)	> 64 µg/mL	4 µg/mL (≈ 6.71 µM)	O=C(Nc1ccc(-n2cnn(CC(O)(Cn3cncn3)c3ccc(F)cc3F)c2=O)cc1)c1ccccc1Br (single isomer, unassigned)
